Laboratory results: ChEMBL document CHEMBL4811254, “Beyond Basicity: Discovery of Nonbasic DENV-2 Protease Inhibitors with Potent Activity in Cell Culture” (J Med Chem, 2021)
pEC50: −log10 of the molar value. Calls of active or inactive are those of the source.

Key:
[1] = Passive membrane permeability of the compound in phosphate buffered saline assessed as mass retention of the compound at 200 uM incubated for 5 hrs by PAMPA assay based HPLC analysis; format: ADME
Method in brief: (§1)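 Precoated trilayer PAMPA, 5 h incubation. Acceptor and donor concentrations measured after 5 h. Permeability and mass retention calculated by a literature method.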

[2] = Passive membrane permeability of the compound in phosphate buffered saline at 200 uM incubated for 5 hrs by PAMPA assay based HPLC analysis; format: ADME; conditions: PAMPA, read-out: permeability; method in brief: as §1
[3] = Passive membrane permeability of the compound in phosphate buffered saline assessed as concentration of the compound in donor plate at 200 uM incubated for 5 hrs by PAMPA assay based HPLC analysis; format: ADME; method in brief: as §1
[4] = Passive membrane permeability of the compound in phosphate buffered saline assessed as concentration of the compound in acceptor plate at 200 uM incubated for 5 hrs by PAMPA assay based HPLC analysis; format: ADME; method in brief: as §1
[5] = molecular target: Prothrombin (Homo sapiens) (UniProt P00734); experiment: Inhibition of thrombin in human plasma using Boc-Val-Pro-Arg-AMC as substrate at 25 uM preincubated with enzyme for 15 mins followed by substrate addition and measured for 15 mins by fluorimetric assay; format: cell-free; conditions: time 30.0 min
[6] = Cytotoxicity against human HeLa cells assessed as reduction in cell viability incubated for 24 hrs by CellTiter-Blue assay; format: cell-based
Method in brief: (§2)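 Viability by CellTiter-Blue in HeLa or Huh-7 cells exposed to compound dilutions. Plates run in parallel with the reporter assay (HeLa) or the virus titer assay (Huh-7).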

[7] = molecular target: Genome polyprotein (dengue virus type 2) (UniProt P29990); experiment: Inhibition of DENV2 NS2B-NS3 protease expressed in Escherichia coli BL21 lambda(DE3) using FRET substrate preincubated with enzyme for 15 mins in presence of detergent CHAPS followed by substrate addition for 15 mins by fluorescence based analysis; conditions: time 30.0 min
Genome polyprotein = Genome polyprotein (dengue virus type 2, UniProt P29990); experiment: Inhibition of NS2B-NS3 protease in DENV2proHeLa system assessed as inhibition of luciferase signal incubated for 24 hrs by luciferase reporter gene assay; format: cell-based, HeLa
Method in brief: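 HeLa cells stably carrying the reporter system, 2 × 10⁴ per well, given inhibitor at seeding and held 24 h at 37 °C. Cells lysed 15 min at room temperature. Luciferase read for 5 s after injecting coelenterazine (2.75 μM in PBS). Triplicate wells per concentration; percent inhibition taken against untreated cells. EC50/EC90 from 4-parameter dose-response fit, background from cell-free wells subtracted.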

Trypsin (Homo sapiens) = Trypsin (Homo sapiens) (UniProt P07477+P07478+P35030); experiment: Inhibition of trypsin (unknown origin) using Boc-Val-Pro-Arg-AMC as substrate at 50 uM preincubated with enzyme for 15 mins followed by substrate addition and measured for 15 mins by fluorimetric assay; format: protein assay; conditions: time 30.0 min
[8] = molecular target: Genome polyprotein (dengue virus type 2) (UniProt P29990); experiment: Inhibition of NS2B-NS3 protease in DENV2proHeLa system assessed as inhibition of luciferase signal at 12.5 uM incubated for 24 hrs by luciferase reporter gene assay; format: cell-based; conditions: HeLa
Method in brief: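 Stable DENV2proHeLa cells seeded at 2 × 10⁴/well and dosed immediately, then incubated 24 h at 37 °C. Cells lysed 15 min at room temperature. Luciferase read with coelenterazine (2.75 μM in PBS) injection, luminescence 5 s. Triplicates; percent inhibition calculated relative to untreated control; background from cell-free wells.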

[9] = molecular target: Genome polyprotein (West Nile virus) (UniProt P06935); experiment: Inhibition of WNV NS2B-NS3 protease expressed in Escherichia coli BL21 lambda(DE3) using FRET substrate preincubated with enzyme for 15 mins in presence of detergent CHAPS followed by substrate addition for 15 mins by fluorescence based analysis; conditions: time 30.0 min
dengue virus type 2 [10] = experiment: (§3) Antiviral activity against DENV2 infected in human Huh7 cells assessed as reduction in virus titer in cell supernatant by measuring inhibition of plaque formation using VeroE6 cells at 12.5 uM preincubated with viral infected Huh7 cells for 48 hrs and measured following infection of VeroE6 cells with supernatants for 7 days by plaque assay based crystal violet staining analysis; format: functional; conditions: Huh-7, 216 h, time 9 day
Method in brief: (§4)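 Huh-7 cells seeded at 1 × 10⁴/well and incubated overnight. Infected with DENV-2 at MOI 1 for 2 h, then medium changed and compound added. […] Pooled supernatants titred by plaque assay on VeroE6 cells: 10⁻¹ to 10⁻⁶ dilutions, 1 h infection, 7 days, formaldehyde fix, crystal violet.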

Huh-7 = experiment: Cytotoxicity against human Huh-7 cells assessed as reduction in cell viability at 12.5 uM incubated for 48 hrs by CellTiter-Blue assay; format: cell-based; conditions: huh-7, 48 h; method in brief: as §2
dengue virus type 2 [11] = experiment: as §3, with “cells” for “cells at 12.5 uM”; format: functional, organism-based, Huh-7; method in brief: as §4

Chain of Genome polyprotein (West Nile virus) (P06935 whole entry): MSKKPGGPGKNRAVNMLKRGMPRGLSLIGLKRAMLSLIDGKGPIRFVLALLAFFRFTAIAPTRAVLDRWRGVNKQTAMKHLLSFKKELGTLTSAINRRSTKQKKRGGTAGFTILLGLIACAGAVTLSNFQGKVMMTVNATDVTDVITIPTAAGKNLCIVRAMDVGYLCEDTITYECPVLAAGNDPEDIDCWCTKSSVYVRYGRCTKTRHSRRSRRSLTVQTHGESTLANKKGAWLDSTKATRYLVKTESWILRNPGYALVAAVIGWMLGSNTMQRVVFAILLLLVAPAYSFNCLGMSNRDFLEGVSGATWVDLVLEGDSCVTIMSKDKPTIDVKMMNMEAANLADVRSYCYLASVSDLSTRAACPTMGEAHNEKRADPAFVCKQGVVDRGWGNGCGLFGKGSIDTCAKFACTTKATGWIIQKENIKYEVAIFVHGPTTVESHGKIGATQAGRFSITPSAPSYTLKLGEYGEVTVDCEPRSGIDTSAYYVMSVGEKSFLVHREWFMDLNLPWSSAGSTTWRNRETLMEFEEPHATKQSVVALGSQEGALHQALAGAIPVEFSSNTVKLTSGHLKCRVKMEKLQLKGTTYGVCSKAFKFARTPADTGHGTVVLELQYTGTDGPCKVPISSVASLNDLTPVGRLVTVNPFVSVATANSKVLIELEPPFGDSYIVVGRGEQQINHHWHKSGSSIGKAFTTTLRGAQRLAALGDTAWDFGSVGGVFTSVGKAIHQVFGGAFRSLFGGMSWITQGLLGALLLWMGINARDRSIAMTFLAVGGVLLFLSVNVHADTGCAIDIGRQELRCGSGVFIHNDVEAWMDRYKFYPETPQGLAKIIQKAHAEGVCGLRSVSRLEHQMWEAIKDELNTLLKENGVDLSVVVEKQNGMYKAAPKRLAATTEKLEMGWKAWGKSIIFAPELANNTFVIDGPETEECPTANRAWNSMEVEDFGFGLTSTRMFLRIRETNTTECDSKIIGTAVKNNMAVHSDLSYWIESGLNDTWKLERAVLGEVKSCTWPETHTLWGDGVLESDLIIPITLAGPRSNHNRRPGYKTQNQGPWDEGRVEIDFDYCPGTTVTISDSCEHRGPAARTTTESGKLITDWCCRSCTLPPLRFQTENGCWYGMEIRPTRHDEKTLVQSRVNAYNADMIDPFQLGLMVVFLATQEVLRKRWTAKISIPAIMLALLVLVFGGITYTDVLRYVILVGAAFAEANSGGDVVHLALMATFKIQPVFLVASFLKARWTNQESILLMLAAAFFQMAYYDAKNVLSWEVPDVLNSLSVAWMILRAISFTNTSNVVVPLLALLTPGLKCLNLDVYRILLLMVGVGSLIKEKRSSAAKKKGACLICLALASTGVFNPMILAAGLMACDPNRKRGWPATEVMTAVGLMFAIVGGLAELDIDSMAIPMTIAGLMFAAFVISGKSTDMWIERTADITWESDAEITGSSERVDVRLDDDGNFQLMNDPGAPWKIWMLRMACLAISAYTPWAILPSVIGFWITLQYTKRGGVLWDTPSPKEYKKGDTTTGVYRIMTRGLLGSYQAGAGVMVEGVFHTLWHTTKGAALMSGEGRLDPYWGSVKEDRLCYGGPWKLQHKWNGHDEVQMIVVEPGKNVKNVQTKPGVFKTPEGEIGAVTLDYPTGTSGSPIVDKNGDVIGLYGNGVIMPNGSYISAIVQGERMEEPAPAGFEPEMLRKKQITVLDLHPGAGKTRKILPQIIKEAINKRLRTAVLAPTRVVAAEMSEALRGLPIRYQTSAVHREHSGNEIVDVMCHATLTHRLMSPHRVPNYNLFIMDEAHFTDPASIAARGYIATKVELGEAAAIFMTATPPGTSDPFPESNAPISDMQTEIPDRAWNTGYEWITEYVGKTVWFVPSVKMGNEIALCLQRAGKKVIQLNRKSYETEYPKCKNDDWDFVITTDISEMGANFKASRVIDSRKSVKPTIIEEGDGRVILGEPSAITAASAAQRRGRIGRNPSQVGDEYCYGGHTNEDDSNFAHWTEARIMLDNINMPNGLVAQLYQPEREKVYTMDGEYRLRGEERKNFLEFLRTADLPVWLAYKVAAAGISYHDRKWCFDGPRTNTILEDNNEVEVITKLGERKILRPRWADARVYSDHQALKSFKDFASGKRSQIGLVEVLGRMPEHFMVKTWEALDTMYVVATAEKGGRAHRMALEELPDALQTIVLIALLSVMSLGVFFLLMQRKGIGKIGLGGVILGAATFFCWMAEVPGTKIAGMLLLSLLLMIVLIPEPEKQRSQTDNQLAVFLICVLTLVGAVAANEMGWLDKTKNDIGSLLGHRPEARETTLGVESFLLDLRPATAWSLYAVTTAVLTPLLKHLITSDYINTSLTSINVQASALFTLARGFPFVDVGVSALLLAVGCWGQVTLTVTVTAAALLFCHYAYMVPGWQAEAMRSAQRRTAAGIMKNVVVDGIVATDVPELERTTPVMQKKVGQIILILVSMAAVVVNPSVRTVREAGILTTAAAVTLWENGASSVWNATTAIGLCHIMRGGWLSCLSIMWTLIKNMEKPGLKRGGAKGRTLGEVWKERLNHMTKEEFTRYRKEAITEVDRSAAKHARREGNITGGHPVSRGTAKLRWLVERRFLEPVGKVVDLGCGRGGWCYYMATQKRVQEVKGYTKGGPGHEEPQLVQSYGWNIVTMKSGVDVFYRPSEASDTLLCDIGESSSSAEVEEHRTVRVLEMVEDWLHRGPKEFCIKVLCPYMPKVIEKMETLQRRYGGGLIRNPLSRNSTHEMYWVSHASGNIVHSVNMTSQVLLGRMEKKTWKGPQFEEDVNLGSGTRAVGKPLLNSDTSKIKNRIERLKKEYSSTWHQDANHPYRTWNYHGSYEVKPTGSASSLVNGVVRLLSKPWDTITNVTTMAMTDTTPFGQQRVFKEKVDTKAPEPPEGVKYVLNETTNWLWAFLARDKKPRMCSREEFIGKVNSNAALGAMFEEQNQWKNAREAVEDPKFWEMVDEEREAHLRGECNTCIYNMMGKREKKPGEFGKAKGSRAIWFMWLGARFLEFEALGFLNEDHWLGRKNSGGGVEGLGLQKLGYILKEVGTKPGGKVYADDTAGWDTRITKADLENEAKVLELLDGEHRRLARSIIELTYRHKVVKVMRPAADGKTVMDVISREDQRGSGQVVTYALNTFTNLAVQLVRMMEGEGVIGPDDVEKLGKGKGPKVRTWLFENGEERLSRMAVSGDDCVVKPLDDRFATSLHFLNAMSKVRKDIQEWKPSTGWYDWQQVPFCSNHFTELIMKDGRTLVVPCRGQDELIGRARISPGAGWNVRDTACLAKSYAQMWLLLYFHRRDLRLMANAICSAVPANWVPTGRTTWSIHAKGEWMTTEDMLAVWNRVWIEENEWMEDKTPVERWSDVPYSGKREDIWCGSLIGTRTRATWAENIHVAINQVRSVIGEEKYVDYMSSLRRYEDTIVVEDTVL

SMILES | Activity [1] [%] | Papp at 5 h, 200 µM [2] [×10⁻⁶ cm/s] | Activity [3] [µM] | Activity [4] [µM] | inhibition [5] | CC50 at 24 h [6] [µM] | inhibition [7] | pEC50 (Genome polyprotein) | inhibition (Trypsin (Homo sapiens)) | inhibition [8] [%] | inhibition [9] | inhibition at 12.5 µM (dengue virus type 2 [10]) [%] | Activity (Huh-7) [%] | pEC50 (dengue virus type 2 [11]; Huh-7) | EC90 (dengue virus type 2 [11]; Huh-7, 216 h, time 9 day) [µM]
NC(=O)N1c2ccccc2C=Cc2ccccc21 [CARBAMAZEPINE] | -7.6 | 8.9 | 187 | 42 | – | – | – | – | – | – | – | – | – | – | –
NC(=O)c1cccc(NC(=O)[C@@H](NC(=O)c2cccc(Oc3ccccc3)c2)c2ccc(OCc3ccccc3)cc2)c1 | – | – | – | – | inactive | > 100 | Active | 5.77 | inactive | 84 | – | – | – | – | –
CCCCCCCC(=O)N[C@H](C(=O)NCc1ccc(C(N)=O)cc1)c1ccc(OCc2ccccc2)cc1 | – | – | – | – | inactive | > 50 | – | – | inactive | 56 | Active | – | – | – | –
CCCCCC(=O)N[C@H](C(=O)NCc1ccc(C(N)=O)cc1)c1ccc(OCc2cccc(OC)c2)cc1 | – | – | – | – | inactive | > 100 | Active | 5.14 | inactive | 61 | – | – | – | – | –
COc1ccccc1Oc1ccc(C(=O)N[C@H](C(=O)Nc2cccc(C(N)=O)c2)c2ccc(OCc3ccccc3)cc2)cc1 | – | – | – | – | inactive | > 100 | Active | 5.66 | inactive | 77 | Active | – | – | – | –
CCCCCCC(=O)N[C@H](C(=O)NCc1ccc(C(N)=O)cc1)c1ccc(OCc2ccccc2)cc1 | – | – | – | – | inactive | > 50 | Active | 5.10 | inactive | 52 | – | – | – | – | –
COc1cccc(COc2ccc([C@H](NC(=O)c3ccc(C(=O)c4ccccc4)cc3)C(=O)Nc3cccc(C(N)=O)c3)cc2)c1 | – | – | – | – | inactive | > 100 | Active | 5.92 | inactive | 79 | – | – | – | – | –
CCCCCC(=O)N[C@H](C(=O)NNc1ccc(C(N)=O)cc1)c1ccc(OCc2ccccc2)cc1 | – | – | – | – | inactive | > 25 | Active | 5.06 | inactive | 60 | – | – | – | – | –
NC(=O)c1cccc(NC(=O)[C@@H](NC(=O)c2ccc(Oc3ccccc3)cc2)c2ccc(OCc3c(Cl)cccc3Cl)cc2)c1 | – | – | – | – | inactive | > 50 | Active | 5.66 | inactive | 71 | – | – | – | – | –
CCCCCC(=O)N[C@H](C(=O)Nc1cccc(C(N)=O)c1)c1ccc(OCc2c(Cl)cccc2Cl)cc1 | – | – | – | – | inactive | > 50 | Active | 5.62 | inactive | 65 | – | – | – | – | –
CCCCCC(=O)N[C@H](C(=O)N1CCC(C(=O)Nc2ccccc2)CC1)c1ccc(OCc2ccccc2)cc1 | – | – | – | – | inactive | > 50 | Active | 4.70 | inactive | 35 | – | – | – | – | –
NC(=O)c1cccc(NC(=O)[C@@H](NC(=O)c2ccc(Oc3cccc4c3C(=O)CC4)cc2)c2ccc(OCc3ccccc3)cc2)c1 | – | – | – | – | inactive | > 100 | – | 5.41 | inactive | 57 | Active | – | – | – | –
NC(=O)c1cccc(NC(=O)[C@@H](NC(=O)c2ccc(Oc3ccc4c(c3)OCO4)cc2)c2ccc(OCc3ccccc3)cc2)c1 | 8.7 | 0.8 | 180 | 3.7 | inactive | > 100 | Active | 5.82 | inactive | 78 | – | 98 | < 20 | 5.66 | 6.8
CCCCCCCS(=O)(=O)N[C@H](C(=O)NCc1ccc(C(N)=O)cc1)c1ccc(OCc2ccccc2)cc1 | – | – | – | – | inactive | > 25 | – | 4.96 | inactive | 47 | Active | – | – | – | –
NC(=O)c1cccc(NC(=O)[C@@H](NC(=O)c2ccc(-c3cncnc3)cc2)c2ccc(OCc3ccccc3)cc2)c1 | – | – | – | – | inactive | > 50 | Active | 5.09 | inactive | 59 | Active | – | – | – | –
O=C1NC(=O)C(c2ccccc2)(c2ccccc2)N1 [PHENYTOIN] | 8.7 | 5.7 | 166 | 25 | – | – | – | – | – | – | – | – | – | – | –
CCCC[C@H](NC(C)=O)C(=O)N[C@H](C(=O)NCc1ccc(C(N)=O)cc1)c1ccc(OCc2ccccc2)cc1 | – | – | – | – | inactive | > 50 | Active | – | inactive | 16 | – | – | – | – | –
CCCCCC(=O)N[C@H](C(=O)Nc1cccc(C(N)=O)c1)c1ccc(OCc2ccccc2)cc1 | – | – | – | – | inactive | > 50 | Active | 5.34 | inactive | 76 | – | – | – | – | –
NC(=O)c1cccc(NC(=O)[C@@H](NC(=O)c2ccc3c(c2)OCCO3)c2ccc(OCc3ccccc3)cc2)c1 | – | – | – | – | inactive | > 100 | Active | 5.27 | inactive | 69 | – | – | – | – | –
NC(=O)c1cccc(NC(=O)[C@@H](NC(=O)c2ccc(Oc3ccc4c(c3)OCCO4)cc2)c2ccc(OCc3ccccc3)cc2)c1 | – | – | – | – | inactive | > 100 | Active | 5.42 | inactive | 61 | Active | – | – | – | –
NC(=O)c1ccc(CNC(=O)[C@@H](NC(=O)c2ccc(Oc3ccccc3)cc2)c2ccc(OCc3ccccc3)cc2)cc1 | 8.9 | 0.61 | 180 | 3 | inactive | 18 | Active | 6.00 | inactive | 82 | – | 90 | 61.4 | – | –
NC(=O)c1ccc(CNC(=O)[C@@H](NC(=O)c2ccc(OCc3ccccc3)cc2)c2ccc(OCc3ccccc3)cc2)cc1 | – | – | – | – | inactive | > 25 | Active | 5.40 | inactive | 64 | Active | – | – | – | –
CCCCCC(=O)N[C@H](C(=O)NCc1ccc(C(N)=O)cc1)c1ccc(OCc2c(Cl)cccc2Cl)cc1 | – | – | – | – | inactive | > 50 | Active | 5.08 | inactive | 71 | Active | – | – | – | –
Cn1c(=O)c2c(ncn2C)n(C)c1=O [CAFFEINE] | 2.4 | 7.3 | 173 | 33 | – | – | – | – | – | – | – | – | – | – | –
